The source of these data is ChEMBL document CHEMBL1145764, “Nonbenzamidine isoxazoline derivatives as factor Xa inhibitors” (Bioorg Med Chem Lett, 2003).

Where only a bound is given, the exact number is not on record here.

Data set [1] concerns the target Serine protease 1 (Homo sapiens, UniProt P07477). Description: Inhibitory activity against trypsin using human purified enzyme. In outline: (§1)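 Human purified enzyme in 0.1 M sodium phosphate buffer with 0.2 M NaCl and 0.5% polyethylene glycol 6000, pH 7.0. Inhibitor tested at eight half-log concentrations from 10 down to 0.00316. Plates read at 405 nm for 30 min. Rates compared with no-inhibitor controls to give % activity, converted to Ki using substrate concentration and Km. Duplicate runs with common internal standards.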

Data set [2] has as its target Prothrombin (Homo sapiens, UniProt P00734). Put plainly: Inhibitory activity against thrombin using human purified enzyme. In outline:
as §1

The target in data set [3] is Coagulation factor X (Homo sapiens, UniProt P00742). Put plainly: Inhibitory activity against factor Xa using human purified enzyme. In outline: as §1
Data set [4] can be described thus: Pharmacokinetic profile in terms of clearance was determined at a dose of 5 mg/kg administered intravenously in dog. Type of data set: ADME, organism-based, Canis lupus familiaris. The conditions noted are these: in vivo, iv. Set-up: dose 5 mg/kg, route intravenous.
The species entered for data set [5] is Oryctolagus cuniculus. Description: (§2) Inhibitory concentration required for antithrombotic efficacy in rabbit arterio-venous shunt model. Type of data set: functional.
Data set [6] is described as follows: Pharmacokinetic profile in terms of half life was determined at a dose of 5 mg/kg administered intravenously in dog. Type of data set: ADME, organism-based, Canis lupus familiaris. Set-up: dose 5 mg/kg, route intravenous. The conditions noted are these: in vivo, iv.
The target of data set [7] is T1, Coagulation factor X (Oryctolagus cuniculus, UniProt O19045).
T1 sequence (O19045 whole entry): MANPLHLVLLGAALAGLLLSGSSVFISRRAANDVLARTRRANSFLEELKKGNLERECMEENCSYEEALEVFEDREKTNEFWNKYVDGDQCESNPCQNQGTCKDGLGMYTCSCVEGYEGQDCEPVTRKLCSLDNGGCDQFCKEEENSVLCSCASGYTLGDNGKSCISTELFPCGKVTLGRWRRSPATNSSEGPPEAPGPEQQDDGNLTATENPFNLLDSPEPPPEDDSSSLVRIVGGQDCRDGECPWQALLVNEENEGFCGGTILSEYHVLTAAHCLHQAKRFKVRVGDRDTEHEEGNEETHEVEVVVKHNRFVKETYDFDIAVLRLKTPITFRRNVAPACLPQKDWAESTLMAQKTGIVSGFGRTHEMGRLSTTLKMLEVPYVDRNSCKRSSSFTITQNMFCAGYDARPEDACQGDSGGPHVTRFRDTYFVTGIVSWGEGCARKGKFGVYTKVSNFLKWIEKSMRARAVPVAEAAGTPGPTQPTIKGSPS
Put plainly: Inhibitory activity against Rabbit factor Xa was determined.

The species entered for data set [8] is Oryctolagus cuniculus. The description is as §2. Type of data set: functional, organism-based.
Data set [9] in a line: Pharmacokinetic profile in terms of half life was determined at a dose of 0.5 mg/kg administered intravenously in dog. Type of data set: ADME, organism-based, Canis lupus familiaris. Set-up: dose 0.5 mg/kg, route intravenous. The conditions noted are these: in vivo, iv.
A short description of data set [10]: Pharmacokinetic profile in terms of clearance was determined at a dose of 0.5 mg/kg administered intravenously in dog. Type of data set: ADME, organism-based, Canis lupus familiaris. Set-up: dose 0.5 mg/kg, route intravenous. The note with it: in vivo, iv.

Sequence of Serine protease 1 (P07477 whole entry): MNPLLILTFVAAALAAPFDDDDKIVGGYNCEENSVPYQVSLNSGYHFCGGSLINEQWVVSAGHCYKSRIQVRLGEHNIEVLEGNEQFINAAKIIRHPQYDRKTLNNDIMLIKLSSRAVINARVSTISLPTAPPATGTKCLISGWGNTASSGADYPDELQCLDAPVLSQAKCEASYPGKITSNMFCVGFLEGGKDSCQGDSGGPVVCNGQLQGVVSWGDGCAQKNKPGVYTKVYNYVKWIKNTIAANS
Sequence of Coagulation factor X (Homo sapiens, UniProt P00742) (P00742 41-179 limits assumed): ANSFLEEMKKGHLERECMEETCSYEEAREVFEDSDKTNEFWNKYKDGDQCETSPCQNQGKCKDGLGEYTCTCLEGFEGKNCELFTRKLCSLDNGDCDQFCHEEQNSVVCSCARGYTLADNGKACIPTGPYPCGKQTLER
Sequence of Coagulation factor X (Homo sapiens, UniProt P00742) (P00742 235-488 limits assumed): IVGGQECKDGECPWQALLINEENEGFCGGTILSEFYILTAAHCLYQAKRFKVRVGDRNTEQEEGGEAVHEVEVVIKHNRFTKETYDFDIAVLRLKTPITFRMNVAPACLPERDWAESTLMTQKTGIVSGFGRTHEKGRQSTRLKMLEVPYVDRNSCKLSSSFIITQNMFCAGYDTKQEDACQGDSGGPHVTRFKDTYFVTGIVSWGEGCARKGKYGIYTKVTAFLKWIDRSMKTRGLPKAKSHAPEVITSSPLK

As a reminder, the Ki is a dissociation constant, usually derived from enzyme kinetics or from competition with a known ligand. Low values mean a stronger hold on the target, high ones a looser hold on the target. For `COc1ccc(C2=NOC(CNS(C)(=O)=O)(C(=O)Nc3ccc(-c4ccccc4S(N)(=O)=O)cn3)C2)cc1` (centres undefined), the figures for the Ki in data set [1], in [2] and in data set [3] were greater than 4200 nM, greater than 6300 nM and 10 nM, respectively.
One may read the clearance as the rate of elimination divided by the concentration. A high value points to a high capacity for elimination. What is called half-life is how long it takes for the measured level to halve. In data set [4], `N=C(N)c1cccc(C2=NOC(Cn3cnnn3)(C(=O)Nc3ccc(-c4ccccc4S(N)(=O)=O)cn3)C2)c1` (centres undefined) had a clearance of 22 mL/min/kg. In addition, in data set [5], the ID50 worked out at 0.032 µM/h/kg. The same compound gave a half-life in data set [6] of 1.1 h. Further, the Ki in data set [7] amounted to 0.11 nM.
With `CC1(C(=O)Nc2ccc(-c3ccccc3S(N)(=O)=O)cc2)CC(c2ccc(Cl)c(N)c2)=NO1` (centres undefined), affinity in [3] was put at a Ki of 130 nM. In other words, the sub-micromolar range.
As for `CC1(C(=O)Nc2ccc(-c3ccccc3S(N)(=O)=O)cc2)CC(c2cccc(C(=N)N)c2)=NO1` (centres undefined), the Ki in data set [3] was 7.2 nM.
With `CS(=O)(=O)NCC1(C(=O)Nc2ccc(-c3ccccc3S(N)(=O)=O)cn2)CC(c2ccc3onc(N)c3c2)=NO1` (centres undefined), the results for the inhibition constant Ki in data set [1], in data set [2] and in data set [3] were greater than 5200 nM, 5200 nM and 4.6 nM, respectively.
The matching figures for `Nc1cc(C2=NOC(Cn3cccn3)(C(=O)Nc3ccc(-c4ccccc4S(N)(=O)=O)cn3)C2)ccc1Cl` (racemic): greater than 1600 nM, greater than 21000 nM and 14 nM.
The matching figures for `NC(=O)NCC1(C(=O)Nc2ccc(-c3ccccc3S(N)(=O)=O)cn2)CC(c2ccc(Cl)c(N)c2)=NO1` (racemic): greater than 1600 nM, 9300 nM and 2.5 nM.
The corresponding values for `CC(=O)NCC1(C(=O)Nc2ccc(-c3ccccc3S(N)(=O)=O)cn2)CC(c2ccc(Cl)c(N)c2)=NO1` (racemic) are greater than 1600 nM, greater than 21000 nM and 11 nM.
Regarding `Nc1cc(C2=NOC(Cn3cnnn3)(C(=O)Nc3ccc(-c4ccccc4S(N)(=O)=O)cn3)C2)ccc1Cl` (racemic), the results for the Ki in data set [1], in data set [2] and in data set [3] were greater than 1600 nM, greater than 21000 nM and 10 nM, respectively.
The corresponding values for `Nc1cc(C2=NOC(CNS(=O)(=O)Cc3ccccc3)(C(=O)Nc3ccc(-c4ccccc4S(N)(=O)=O)cn3)C2)ccc1Cl` (racemic) are greater than 4200 nM, 6200 nM and 2.2 nM.
The corresponding values for `Nc1cc(C2=NOC(CNS(=O)(=O)c3ccccc3)(C(=O)Nc3ccc(-c4ccccc4S(N)(=O)=O)cn3)C2)ccc1Cl` (racemic) are greater than 8000 nM, greater than 21000 nM and 1.7 nM.
Consider `Nc1cc(C2=NOC(CNS(=O)(=O)CC(F)(F)F)(C(=O)Nc3ccc(-c4ccccc4S(N)(=O)=O)cn3)C2)ccc1Cl` (racemic), for which the figures for the inhibitory constant (Ki) in data set [1], in data set [2] and in [3] were greater than 8000 nM, 6600 nM and 3.3 nM, respectively.
The matching figures for `Nc1cc(C2=NOC(CNS(=O)(=O)c3ccsc3)(C(=O)Nc3ccc(-c4ccccc4S(N)(=O)=O)cn3)C2)ccc1Cl` (racemic): greater than 8000 nM, greater than 21000 nM and 1.2 nM.
The corresponding values for `CS(=O)(=O)NCC1(C(=O)Nc2ccc(-c3ccccc3S(N)(=O)=O)cn2)CC(c2ccc(Cl)c(N)c2)=NO1` (racemic) are greater than 8000 nM, 1300 nM and 1.9 nM.
`Nc1cc(C2=NOC(Cn3cncn3)(C(=O)Nc3ccc(-c4ccccc4S(N)(=O)=O)cn3)C2)ccc1Cl` (racemic): the Ki was greater than 4200 nM in data set [1], greater than 21000 nM in data set [2] and 34 nM in [3].
The corresponding values for `Nc1cc(C2=NOC(CNS(N)(=O)=O)(C(=O)Nc3ccc(-c4ccccc4S(N)(=O)=O)cn3)C2)ccc1Cl` (racemic) are greater than 8000 nM, 5900 nM and 5.5 nM.
The matching figures for `Nc1cc(C2=NOC(CNS(=O)(=O)c3cccnc3)(C(=O)Nc3ccc(-c4ccccc4S(N)(=O)=O)cn3)C2)ccc1Cl` (racemic): greater than 8000 nM, 17000 nM and 3 nM.
For `Nc1cc(C2=NOC(CNC=O)(C(=O)Nc3ccc(-c4ccccc4S(N)(=O)=O)cn3)C2)ccc1Cl` (racemic), the Ki in data set [1] is greater than 8000 nM; in data set [2] it was 14000 nM; in [3], 15 nM.
As for `CCCS(=O)(=O)NCC1(C(=O)Nc2ccc(-c3ccccc3S(N)(=O)=O)cn2)CC(c2ccc(Cl)c(N)c2)=NO1` (racemic), the Ki in data set [1] is greater than 8000 nM; in data set [2], 18000 nM; in data set [3], 3.7 nM.
Consider `CCNC(=O)NCC1(C(=O)Nc2ccc(-c3ccccc3S(N)(=O)=O)cn2)CC(c2ccc(Cl)c(N)c2)=NO1` (racemic), for which the Ki was greater than 4200 nM in data set [1], greater than 6300 nM in [2] and 69 nM in data set [3].
In the case of `Nc1cc(C2=NOC(Cn3cccn3)(C(=O)Nc3ccc(-c4ccccc4S(N)(=O)=O)cn3)C2)ccc1Cl` (single isomer, unassigned; (+)), the figures for the Ki in data set [1], in data set [2] and in [3] were greater than 1600 nM, greater than 21000 nM and 1100 nM, respectively.
As for `NC(=O)NCC1(C(=O)Nc2ccc(-c3ccccc3S(N)(=O)=O)cn2)CC(c2ccc(Cl)c(N)c2)=NO1` (single isomer, unassigned; (+)), the Ki is greater than 6000 nM in [1], greater than 21000 nM in data set [2] and 69 nM in data set [3].
The corresponding values for `Nc1cc(C2=NOC(Cn3cnnn3)(C(=O)Nc3ccc(-c4ccccc4S(N)(=O)=O)cn3)C2)ccc1Cl` (single isomer, unassigned; (+)) are greater than 1600 nM, greater than 21000 nM and 320 nM.
The corresponding values for `CS(=O)(=O)NCC1(C(=O)Nc2ccc(-c3ccccc3S(N)(=O)=O)cn2)CC(c2ccc(Cl)c(N)c2)=NO1` (single isomer, unassigned; (+)) are greater than 4200 nM, greater than 21000 nM and 240 nM.
The corresponding values for `Nc1cc(C2=NOC(Cn3cccn3)(C(=O)Nc3ccc(-c4ccccc4S(N)(=O)=O)cn3)C2)ccc1Cl` (single isomer, unassigned; (-)) are greater than 1600 nM, greater than 21000 nM and 15 nM.
In the case of `NC(=O)NCC1(C(=O)Nc2ccc(-c3ccccc3S(N)(=O)=O)cn2)CC(c2ccc(Cl)c(N)c2)=NO1` (single isomer, unassigned; (-)), the Ki in data set [1] is greater than 1600 nM; in data set [2], 800 nM; in data set [3], 2.5 nM; in data set [7] it was 4.7 nM. The compound further had an ID50 in [8] of 5.5 µmol/kg/h. Moreover, the half-life in data set [9] was 2.32 h. Moreover, the clearance in [10] was 7.17 mL/min/kg.
Consider `CS(=O)(=O)NCC1(C(=O)Nc2ccc(-c3ccccc3S(N)(=O)=O)cn2)CC(c2ccc(Cl)c(N)c2)=NO1` (stereo in doubt), for which the Ki was greater than 8000 nM in [1], 800 nM in [2], 1.5 nM in data set [3] and 2.3 nM in data set [7]. Also, the ID50 in data set [5] worked out at 8 µM/h/kg. The half-life in data set [9] is 7.25 h. In [10], this compound showed a clearance of 8.83 mL/min/kg.
In the case of `Nc1cc(C2=NOC(Cn3cnnn3)(C(=O)Nc3ccc(-c4ccccc4S(N)(=O)=O)cn3)C2)ccc1Cl` (stereo in doubt; 20 (-)), the results for the Ki in [1], in data set [2] and in data set [3] were greater than 1600 nM, 19000 nM and 7.1 nM, respectively.
